Measurements reported in ChEMBL document CHEMBL4477182, “Evaluation of the Intestinal Absorption Mechanism of Casearin X in Caco-2 Cells with Modified Carboxylesterase Activity” (J Nat Prod, 2016).

What was measured:
[1] = Permeability from basolateral to apical side in human Caco2 cells assessed as drug recovery at 2 uM after 10 mins in absence of CES inhibitor BNPP by LC-MS method; type: ADME, cell-based; details: Caco-2, read-out: Drug recovery
How it was run: (§1)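 Caco-2 monolayers grown 19−21 days on Transwell inserts. Pretreated 40 min at 37 °C with 200 μM BNPP in HBSS on both sides, or sham HBSS, then 40 min DMEM washout. Monolayers with TEER >250 Ω cm2 were dosed at 2 μM (1% DMSO) on the donor side; basolateral buffer had 4% FBS. Shaken at 37 °C. Buffer, cell and plastic extracts at 10, 60 and 120 min were measured by LC-MS for total recovery; mean(SD), n = 3.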

[2] = Permeability from apical to basolateral side in human Caco2 cells assessed as drug recovery at 2 uM after 120 mins in presence of CES inhibitor BNPP by LC-MS method; type: ADME, cell-based; details: Caco-2, with BNPP (CES inhibitor), concentration not stated, read-out: Drug recovery; how it was run: as §1
[3] = Permeability from basolateral to apical side in human Caco2 cells assessed as drug recovery at 2 uM after 60 mins in absence of CES inhibitor BNPP by LC-MS method; type: ADME, cell-based; details: Caco-2, read-out: Drug recovery; how it was run: as §1
[4] = Permeability from basolateral to apical side in human Caco2 cells assessed as drug recovery at 2 uM after 60 mins in presence of CES inhibitor BNPP by LC-MS method; type: ADME, cell-based; details: Caco-2, with BNPP (CES inhibitor), concentration not stated, read-out: Drug recovery; how it was run: as §1
[5] = Permeability from apical to basolateral side in human Caco2 cells assessed as drug recovery at 2 uM after 120 mins in absence of CES inhibitor BNPP by LC-MS method; type: ADME, cell-based; details: Caco-2, read-out: Drug recovery; how it was run: as §1
[6] = Permeability from apical to basolateral side in human Caco2 cells assessed as drug recovery at 2 uM after 60 mins in presence of CES inhibitor BNPP by LC-MS method; type: ADME, cell-based; details: Caco-2, with BNPP (CES inhibitor), concentration not stated, read-out: Drug recovery; how it was run: as §1
[7] = Permeability from basolateral to apical side in human Caco2 cells assessed as drug recovery at 2 uM after 10 mins in presence of CES inhibitor BNPP by LC-MS method; type: ADME, cell-based; details: Caco-2, with BNPP (CES inhibitor), concentration not stated, read-out: Drug recovery; how it was run: as §1
[8] = Permeability from apical to basolateral side in human Caco2 cells assessed as drug recovery at 2 uM after 60 mins in absence of CES inhibitor BNPP by LC-MS method; type: ADME, cell-based; details: Caco-2, read-out: Drug recovery; how it was run: as §1
CE2 (cocaine esterase) [9] = target: T1, CE2 (cocaine esterase) (Homo sapiens, UniProt O00748); experiment: Drug metabolism assessed as human CE2-mediated compound hydrolysis at 1 uM incubated for 30 mins measured every 5 mins by LC-MS analysis; type: ADME; details: human CE2 enzyme, read-out: Drug metabolism
T1 sequence (O00748 whole entry): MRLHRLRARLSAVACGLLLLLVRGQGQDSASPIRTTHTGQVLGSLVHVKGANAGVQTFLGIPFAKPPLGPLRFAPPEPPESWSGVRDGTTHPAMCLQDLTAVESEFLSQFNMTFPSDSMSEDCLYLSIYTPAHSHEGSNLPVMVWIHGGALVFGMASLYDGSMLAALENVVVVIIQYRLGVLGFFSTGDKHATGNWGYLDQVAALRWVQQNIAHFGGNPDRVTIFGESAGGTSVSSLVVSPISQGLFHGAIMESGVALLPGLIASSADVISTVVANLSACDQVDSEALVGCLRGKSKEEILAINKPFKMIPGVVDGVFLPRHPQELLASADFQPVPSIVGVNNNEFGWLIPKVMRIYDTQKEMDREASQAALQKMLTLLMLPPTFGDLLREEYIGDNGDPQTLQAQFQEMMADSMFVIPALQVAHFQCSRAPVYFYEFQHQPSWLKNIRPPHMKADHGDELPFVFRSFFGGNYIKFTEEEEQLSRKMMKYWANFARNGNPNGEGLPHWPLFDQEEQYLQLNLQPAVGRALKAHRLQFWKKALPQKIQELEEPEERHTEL
How it was run: (§2)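 Purified human hCE2 (0.2 μg/mL) in 90 mM KH2PO4, 40 mM KCl, pH 7.3, preincubated 5 min at 37 °C. Reaction started with 1 μM substrate (0.1% DMSO final) and sampled every 5 min to 30 min, in triplicate. Quenched with ice-cold acetonitrile and quantified by LC-MS (SIM, m/z 555 Na adduct). Half-life = ln 2 / slope of ln % remaining versus time.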

[10] = Permeability from apical to basolateral side in human Caco2 cells assessed as drug recovery at 2 uM after 10 mins in absence of CES inhibitor BNPP by LC-MS method; type: ADME, cell-based; details: Caco-2, read-out: Drug recovery; how it was run: as §1
Caco-2 = experiment: Cytotoxicity against human Caco2 cells assessed as reduction in cell viability after 5 hrs by MTT assay; type: cell-based; details: caco-2, 5 h
How it was run: (§3)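 Caco-2 cells (passage 60−65) seeded at 1.14 × 10^5 cells/cm2, grown 24 h, then exposed in transport buffer (pH 7.4) to 1, 2, 3, 4, 5 and 10 μM for 5 h at 37 °C, 8% CO2. After a DPBS wash, MTT was added for 2 h. A 1% DMSO blank gave background. n = 18; ANOVA with Bonferroni test.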

[11] = Permeability from basolateral to apical side in human Caco2 cells assessed as drug recovery at 2 uM after 120 mins in presence of CES inhibitor BNPP by LC-MS method; type: ADME, cell-based; details: Caco-2, with BNPP (CES inhibitor), concentration not stated, read-out: Drug recovery; how it was run: as §1
[12] = Permeability from basolateral to apical side in human Caco2 cells assessed as drug recovery at 2 uM after 120 mins in absence of CES inhibitor BNPP by LC-MS method; type: ADME, cell-based; details: Caco-2, read-out: Drug recovery; how it was run: as §1
[13] = Permeability from apical to basolateral side in human Caco2 cells assessed as drug recovery at 2 uM after 10 mins in presence of CES inhibitor BNPP by LC-MS method; type: ADME, cell-based; details: Caco-2, with BNPP (CES inhibitor), concentration not stated, read-out: Drug recovery; how it was run: as §1
[14] = Cytotoxicity against human Caco2 cells assessed as cell viability at 1 uM after 5 hrs by MTT assay relative to control; type: cell-based; details: Caco-2 cells, read-out: Activity; how it was run: as §3
Cocaine esterase = target: T2, Cocaine esterase (Homo sapiens, UniProt O00748); experiment: Drug metabolism assessed as human CE2-mediated compound hydrolysis by measuring specific activity of enzyme per mg of protein at 1 uM incubated for 30 mins; type: ADME; details: 0.5 h; how it was run: as §2
T2 sequence (O00748 whole entry): T1 sequence (O00748 whole entry)

[15] = Cytotoxicity against human Caco2 cells assessed as cell viability at 2 uM after 5 hrs by MTT assay relative to control; type: cell-based; details: Caco-2 cells, read-out: Activity; how it was run: as §3
CE2 (cocaine esterase) [16] = target: T1, CE2 (cocaine esterase); experiment: Drug metabolism assessed as human CE2-mediated compound hydrolysis by measuring compound half life at 1 uM incubated for 30 mins by LC-MS analysis; type: ADME; details: human CE2 enzyme; how it was run: as §2

recovery at 10 min, 2 µM [1]: 74.4%
recovery at 2 h, 2 µM [2]: 87.4%
recovery at 1 h, 2 µM [3]: 46.5%
recovery at 1 h, 2 µM [4]: 89.3%
recovery at 2 h, 2 µM [5]: 12%
recovery at 1 h, 2 µM [6]: 87.2%
recovery at 10 min, 2 µM [7]: 93.9%
recovery at 1 h, 2 µM [8]: 33.3%
metabolised at 0.5 h, 1 µM (CE2 (cocaine esterase) [9]): 30%
recovery at 10 min, 2 µM [10]: 68.4%
recovery at 2 h, 2 µM [11]: 92.9%
recovery at 2 h, 2 µM [12]: 27.6%
recovery at 10 min, 2 µM [13]: 85.4%
Drug metabolism (Cocaine esterase): 55.8 pmol/min
half-life at 1 µM (CE2 (cocaine esterase) [16]): 49.5 min
SMILES: C=C/C(C)=C\C[C@]1(C)[C@H](C)C[C@H](O)[C@@]23C(=C[C@H](OC(=O)CCC)C[C@@H]12)[C@@H](OC(=O)CCC)O[C@H]3OC(C)=O
Activity (Caco-2): Dose-dependent effect
viability at 5 h, 1 µM [14]: 98.9%
viability at 5 h, 2 µM [15]: 97.9%
